Measurements as given in ChEMBL document CHEMBL4725236, “Synthesis and pharmacological evaluation of bivalent tethered ligands to target the mGlu heterodimeric receptor results in a compound with mGlu homodimer selectivity” (Bioorg Med Chem Lett, 2020).

Columns and labels:
Format in all cases: cell-based
[1] = molecular target: Metabotropic glutamate receptor 2 (Rattus norvegicus) (UniProt P31421); assay: Positive allosteric modulation of rat mGlu2 receptor expressed in HEK293 cells coexpressing GIRK assessed as thallium influx by CODA-RET assay relative to glutamate; settings: filed as positive allosteric modulator
In short: (§1)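 HEK293/GIRK thallium flux assay in cells expressing only mGlu2 or only mGlu4. Concentration-response measured against a fixed EC20 glutamate level. Potency (EC50), Hill slope and efficacy (% of the response to saturating glutamate) come from a single experiment run in triplicate.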

[2] = molecular target: Metabotropic glutamate receptor 2 (Rattus norvegicus, UniProt P31421); assay: Positive allosteric modulation of rat mGlu2 receptor expressed in HEK293 cells coexpressing GIRK assessed as thallium influx in presence of EC20 glutamate by CODA-RET assay; in short: as §1
[3] = Positive allosteric modulation of rat mGlu2/mGlu4 receptor expressed in HEK293 cells coexpressing GIRK assessed as thallium influx in presence of EC20 glutamate by CODA-RET assay
In short: (§2)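 HEK293 cells co-expressing mGlu2, mGlu4 and GIRK channels; thallium flux read-out. Test compound concentration-response in the presence of a fixed EC20 glutamate concentration. Gives EC50, Hill slope and maximal response as % of a saturating glutamate concentration. N=3 experiments, each in triplicate.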

[4] = molecular target: Metabotropic glutamate receptor 4 (Rattus norvegicus) (UniProt P31423); assay: Positive allosteric modulation of rat mGlu4 receptor expressed in HEK293 cells coexpressing GIRK assessed as thallium influx by CODA-RET assay relative to glutamate; settings: filed as positive allosteric modulator; in short: as §1
HEK293 = assay: Positive allosteric modulation of rat mGlu2/mGlu4 receptor expressed in HEK293 cells coexpressing GIRK assessed as thallium influx by CODA-RET assay relative to glutamate; settings: filed as positive allosteric modulator; in short: as §2
[5] = molecular target: Metabotropic glutamate receptor 4 (Rattus norvegicus, UniProt P31423); assay: Positive allosteric modulation of rat mGlu4 receptor expressed in HEK293 cells coexpressing GIRK assessed as thallium influx in presence of EC20 glutamate by CODA-RET assay; in short: as §1
Sequence of Metabotropic glutamate receptor 4 (P31423 whole entry): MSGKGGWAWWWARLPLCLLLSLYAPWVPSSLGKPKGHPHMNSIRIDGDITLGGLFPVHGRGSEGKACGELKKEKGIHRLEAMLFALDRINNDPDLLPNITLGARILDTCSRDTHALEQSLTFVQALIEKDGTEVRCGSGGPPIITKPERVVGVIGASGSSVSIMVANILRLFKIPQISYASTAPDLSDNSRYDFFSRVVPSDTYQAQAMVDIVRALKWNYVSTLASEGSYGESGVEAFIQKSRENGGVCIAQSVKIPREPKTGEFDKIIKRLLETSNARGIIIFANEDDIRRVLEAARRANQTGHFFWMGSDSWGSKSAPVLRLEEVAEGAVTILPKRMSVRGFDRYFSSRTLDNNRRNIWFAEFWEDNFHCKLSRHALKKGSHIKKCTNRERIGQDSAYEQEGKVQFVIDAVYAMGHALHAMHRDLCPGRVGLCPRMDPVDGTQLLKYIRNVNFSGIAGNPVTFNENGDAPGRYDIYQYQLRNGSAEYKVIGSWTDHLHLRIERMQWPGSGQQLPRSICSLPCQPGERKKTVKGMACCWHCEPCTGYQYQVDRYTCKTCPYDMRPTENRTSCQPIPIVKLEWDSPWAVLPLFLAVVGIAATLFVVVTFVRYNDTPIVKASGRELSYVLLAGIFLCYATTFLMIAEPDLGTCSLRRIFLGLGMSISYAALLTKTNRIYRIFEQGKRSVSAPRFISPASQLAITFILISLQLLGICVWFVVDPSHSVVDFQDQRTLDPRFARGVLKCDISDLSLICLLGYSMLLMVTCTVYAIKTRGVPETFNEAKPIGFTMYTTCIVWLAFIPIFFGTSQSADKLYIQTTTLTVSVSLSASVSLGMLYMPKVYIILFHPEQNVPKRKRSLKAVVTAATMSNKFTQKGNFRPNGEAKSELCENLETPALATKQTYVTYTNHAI

Sequence of Metabotropic glutamate receptor 2 (Rattus norvegicus) (P31421 19-872 limits assumed): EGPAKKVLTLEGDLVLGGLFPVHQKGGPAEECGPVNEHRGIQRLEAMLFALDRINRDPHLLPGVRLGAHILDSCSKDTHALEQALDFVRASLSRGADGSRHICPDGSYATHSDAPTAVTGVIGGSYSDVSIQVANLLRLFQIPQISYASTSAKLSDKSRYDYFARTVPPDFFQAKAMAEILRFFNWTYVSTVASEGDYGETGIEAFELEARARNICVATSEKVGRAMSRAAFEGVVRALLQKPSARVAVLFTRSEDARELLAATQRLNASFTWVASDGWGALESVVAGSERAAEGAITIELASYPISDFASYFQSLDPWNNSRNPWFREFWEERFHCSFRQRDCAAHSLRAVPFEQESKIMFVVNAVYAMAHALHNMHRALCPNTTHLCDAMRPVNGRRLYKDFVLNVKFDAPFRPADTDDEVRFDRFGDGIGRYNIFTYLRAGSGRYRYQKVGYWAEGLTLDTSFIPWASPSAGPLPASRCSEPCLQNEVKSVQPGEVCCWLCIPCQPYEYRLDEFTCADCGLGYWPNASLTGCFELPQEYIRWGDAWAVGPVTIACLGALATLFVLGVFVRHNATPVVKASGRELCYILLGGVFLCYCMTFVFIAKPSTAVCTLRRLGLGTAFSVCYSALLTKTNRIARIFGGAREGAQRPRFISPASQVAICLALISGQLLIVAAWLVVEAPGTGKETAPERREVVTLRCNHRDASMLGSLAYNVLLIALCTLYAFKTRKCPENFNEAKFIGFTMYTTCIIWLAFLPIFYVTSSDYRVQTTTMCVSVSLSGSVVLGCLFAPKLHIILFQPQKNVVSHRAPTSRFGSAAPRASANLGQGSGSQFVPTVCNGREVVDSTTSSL
Sequence of Metabotropic glutamate receptor 4 (Rattus norvegicus) (P31423 whole entry): as the sequence (P31423 whole entry) above
Sequence of Metabotropic glutamate receptor 2 (P31421 whole entry): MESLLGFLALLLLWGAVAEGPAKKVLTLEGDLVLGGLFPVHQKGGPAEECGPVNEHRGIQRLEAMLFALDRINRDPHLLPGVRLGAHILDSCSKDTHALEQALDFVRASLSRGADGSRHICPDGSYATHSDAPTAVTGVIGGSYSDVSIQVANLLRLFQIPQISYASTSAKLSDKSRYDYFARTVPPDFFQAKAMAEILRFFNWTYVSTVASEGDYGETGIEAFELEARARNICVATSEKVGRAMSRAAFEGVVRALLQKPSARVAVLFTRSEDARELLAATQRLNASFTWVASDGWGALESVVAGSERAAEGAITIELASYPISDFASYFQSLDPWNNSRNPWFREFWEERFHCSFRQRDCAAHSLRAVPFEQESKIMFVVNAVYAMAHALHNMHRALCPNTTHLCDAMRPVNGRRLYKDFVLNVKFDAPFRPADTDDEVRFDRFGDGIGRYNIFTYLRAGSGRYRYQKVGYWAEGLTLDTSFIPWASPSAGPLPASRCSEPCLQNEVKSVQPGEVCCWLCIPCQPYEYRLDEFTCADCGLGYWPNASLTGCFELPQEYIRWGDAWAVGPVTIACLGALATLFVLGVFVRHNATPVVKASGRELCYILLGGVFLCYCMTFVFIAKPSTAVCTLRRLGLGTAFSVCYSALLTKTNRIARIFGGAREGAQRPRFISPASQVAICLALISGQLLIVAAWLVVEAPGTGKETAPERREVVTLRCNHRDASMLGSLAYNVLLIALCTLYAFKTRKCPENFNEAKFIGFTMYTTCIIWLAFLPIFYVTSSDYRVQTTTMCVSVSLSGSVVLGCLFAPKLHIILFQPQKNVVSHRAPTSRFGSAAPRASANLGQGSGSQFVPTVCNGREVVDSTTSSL

| Emax [1] [%] | EC50 [2] [nM] | EC50 [3] [nM] | Emax [4] [%] | EC50 [5] [nM] | Structure (SMILES) | Emax (HEK293) [%] |
| --- | --- | --- | --- | --- | --- | --- |
| 102 | 92 | 128 | 110 | 35 | COc1cc(NC(=O)c2ccccn2)ccc1NC(=O)c1ccc(NC(=O)COCC(=O)NCCCCCNC(=O)COc2ccc(-c3cccc(COc4cc5c(c(C)c4C)C(=O)C(C4CCCC4)C5)c3)cc2C(=O)O)cc1Cl (stereo not given) | 89 |
| – | – | 2760 | 94.4 | 34 | COc1cc(NC(=O)c2ccccn2)ccc1NC(=O)c1ccccc1Cl | 42 |
| 92 | 281 | 463 | 104 | 657 | COc1cc(NC(=O)c2ccccn2)ccc1NC(=O)c1ccc(NC(=O)COCC(=O)NCCNC(=O)COc2ccc(-c3cccc(COc4cc5c(c(C)c4C)C(=O)C(C4CCCC4)C5)c3)cc2C(=O)O)cc1Cl (stereo not given) | 70 |
| 113 | 62 | – | – | – | Cc1c(OCc2cccc(-c3ccc(O)c(C(=O)O)c3)c2)cc2c(c1C)C(=O)C(C1CCCC1)C2 (stereo not given) | – |
| 100 | 54 | 90 | 114 | 38 | COc1cc(NC(=O)c2ccccn2)ccc1NC(=O)c1ccc(NC(=O)COCC(=O)NCCCNC(=O)COc2ccc(-c3cccc(COc4cc5c(c(C)c4C)C(=O)C(C4CCCC4)C5)c3)cc2C(=O)O)cc1Cl (stereo not given) | – |

The remaining lines, values behind:

| Structure (SMILES) | Emax [1] [%] | EC50 [2] [nM] | EC50 [3] [nM] | Emax [4] [%] | EC50 [5] [nM] | Emax (HEK293) [%] |
| --- | --- | --- | --- | --- | --- | --- |
| Cc1c(OCc2cccc(-c3cccc(C(=O)O)c3)c2)cc2c(c1C)C(=O)C(C1CCCC1)C2 (stereo not given) | 118 | 69 | – | – | – | – |
| COc1cc(NC(=O)c2ccccn2)ccc1NC(=O)c1ccc(NC(=O)COCC(=O)NCCCCNC(=O)COc2ccc(-c3cccc(COc4cc5c(c(C)c4C)C(=O)C(C4CCCC4)C5)c3)cc2C(=O)O)cc1Cl (stereo not given) | 98 | 98 | 150 | 113 | 33 | 88 |
| COc1cc(NC(=O)c2ccccn2)ccc1NC(=O)c1ccc(NC(=O)COCC(=O)NCCCCCCCCNC(=O)COc2ccc(-c3cccc(COc4cc5c(c(C)c4C)C(=O)C(C4CCCC4)C5)c3)cc2C(=O)O)cc1Cl (stereo not given) | 97 | 94 | 371 | 52 | 32 | 83 |
| COc1cc(NC(=O)c2ccccn2)ccc1NC(=O)c1ccc(NC(=O)COCC(=O)NCCCCCCCNC(=O)COc2ccc(-c3cccc(COc4cc5c(c(C)c4C)C(=O)C(C4CCCC4)C5)c3)cc2C(=O)O)cc1Cl (stereo not given) | 101 | 122 | 524 | 85 | 30 | 86 |
| COc1cc(NC(=O)c2ccccn2)ccc1NC(=O)c1ccc(NC(=O)COCC(=O)NCCCCCCNC(=O)COc2ccc(-c3cccc(COc4cc5c(c(C)c4C)C(=O)C(C4CCCC4)C5)c3)cc2C(=O)O)cc1Cl (stereo not given) | 102 | 62 | 680 | 106 | 32 | 101 |
| COc1cc(NC(=O)c2ccccn2)ccc1NC(=O)c1ccc(NC(=O)COCC(=O)NCCCCCCCCCCCCNC(=O)COc2ccc(-c3cccc(COc4cc5c(c(C)c4C)C(=O)C(C4CCCC4)C5)c3)cc2C(=O)O)cc1Cl (stereo not given) | 102 | 1180 | 2070 | 45 | > 10000 | 71 |
| COc1cc(NC(=O)c2ccccn2)ccc1NC(=O)c1ccc(NC(=O)COCC(=O)NCCCCCCCCCCNC(=O)COc2ccc(-c3cccc(COc4cc5c(c(C)c4C)C(=O)C(C4CCCC4)C5)c3)cc2C(=O)O)cc1Cl (stereo not given) | 102 | 134 | 350 | 41 | > 10000 | 86 |
| COc1ccc(-c2cccc(COc3cc4c(c(C)c3C)C(=O)C(C3CCCC3)C4)c2)cc1C(=O)O (stereo not given) | 88.2 | 84.3 | 300 | – | – | 64.5 |
